Nine compounds from ChEMBL document CHEMBL2203123, “Synthesis and biological evaluation of some hydrazone derivatives as new anticandidal and anticancer agents” (Eur J Med Chem, 2012) can be followed below.

pIC50: −log10 of the molar value. Some results are limits rather than exact numbers.

For test [1], the system named is Candida parapsilosis. The experiment in a line: Antifungal activity against Candida parapsilosis NRRL Y-12696 after 24 hrs by microdilution susceptibility assay. It is filed as functional. The settings on record: Lodderomyces parapsilosis, NRRL Y-12696, 24 h. The method in brief: (§1)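 Broth microdilution in Mueller Hinton Broth, compounds from DMSO stocks diluted serially; inocula standardized to 10^6 CFU/mL (McFarland 0.5) from overnight MHB cultures. Plates held 37 °C for 24 h; MIC taken as first well without turbidity, aided by 1% tetrazolium violet added for 3 h at 37 °C. Ketoconazole reference.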
For orientation: Dilution methods test growth across graded concentrations, often in twofold steps.

Test [2] deals with Nakaseomyces glabratus. Put plainly: Antifungal activity against Candida glabrata Osmangazi University clinical isolate after 24 hrs by microdilution susceptibility assay. It is filed as functional. In short, it runs like this:
as §1

The subject of test [3] is Candida albicans. Put plainly: Antifungal activity against Candida albicans ATCC 10231 after 24 hrs by microdilution susceptibility assay. It is filed as functional. The settings on record: ATCC 10231, 24 h. The method in brief: as §1
The subject of test [4] is Pichia kudriavzevii. Put plainly: Antifungal activity against Candida krusei NRRL Y-7179 after 24 hrs by microdilution susceptibility assay. It is filed as functional. The settings on record: NRRL Y-7179, 24 h. In short, it runs like this: as §1
For test [5], the system named is A549. Put plainly: Cytotoxicity against human A549 cells after 24 hrs by XTT assay. It is filed as functional, cell-based. The settings on record: A549, 24 h. The method in brief:
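A549 cells in RPMI 1640 with 10% fetal calf serum, penicillin/streptomycin, 37 °C, 5% CO2; 20,000 cells/well seeded, after 24 h exposed to compounds at 0.00316 µM-10 mM for 24 h. XTT mitochondrial activity read at 480 nm (reference 680 nm) after 3 h; % inhibition per concentration, IC50 by non-linear regression.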
(In general: Tetrazolium dyes change colour on reduction, which living cells bring about.)

In test [6] the test system is Candida albicans. Put plainly: Antifungal activity against Candida albicans clinical isolate after 24 hrs by microdilution susceptibility assay. It is filed as functional. The method in brief:
as §1

The test system of test [7] is Cyberlindnera jadinii. The experiment in a line: Antifungal activity against Candida utilis NRRL Y-900 after 24 hrs by microdilution susceptibility assay. It is filed as functional. To be noted: Williopsis jadinii, NRRL Y-900, 24 h. The method in brief:
as §1

Test [8] concerns NIH3T3. Put plainly: Cytotoxicity against mouse NIH/3T3 cells after 24 hrs by XTT assay. It is filed as cell-based. To be noted: NIH3T3, 24 h. The method in brief: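 Mouse NIH3T3 fibroblasts grown in DMEM with fetal calf serum, penicillin/streptomycin, 37 °C, 5% CO2; 20,000 cells/well, treated after 24 h with 0.00316 µM-10 mM compound for 24 h. Viability via XTT (3 h, OD 480 nm, reference 680 nm); % inhibition computed and IC50 fitted by non-linear regression.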

The subject of test [9] is Candida albicans. The experiment in a line: Antifungal activity against Candida albicans ATCC 90028 after 24 hrs by microdilution susceptibility assay. It is filed as functional. The settings on record: ATCC 90028, 24 h. The method in brief: as §1
The subject of test [10] is Nakaseomyces glabratus. The experiment in a line: Antifungal activity against Candida glabrata Anadolu University clinical isolate after 24 hrs by microdilution susceptibility assay. It is filed as functional. In short, it runs like this:
as §1

What is called MIC is the least concentration at which growth counts as inhibited. For orientation: pIC50 means −log10 of the IC50, conventionally taken in molar units. High values mean a low IC50, low ones a high IC50. As for `Cn1nnnc1SCC(=O)N/N=C/c1ccccc1`, the MIC in [1], in [2], in test [3], in test [4], in test [6] and in test [7] was above 8000 µg/mL throughout. The MIC in test [9] and in [10] was above 8000 µg/mL in each case. For the same compound, the pIC50 is 2.50 in [5] and 2.01 in [8].

As to `Cn1nnnc1SCC(=O)N/N=C/c1ccc([N+](=O)[O-])cc1`, the MIC in test [1], in test [2], in test [3], in test [4], in [6] and in test [7] was above 8000 µg/mL each time. For the same compound, the MIC in test [9] and in test [10] was above 8000 µg/mL throughout. The values for the pIC50 in [5] and in [8] were 3.20 and 2.03, respectively.

In the case of `Cc1ccc(/C=N/NC(=O)CSc2nnnn2C)cc1`, the MIC in test [1], in test [2], in [3], in [4], in [6] and in test [7] was above 8000 µg/mL in each case. In addition, the MIC in test [9] and in [10] was above 8000 µg/mL in each case. The pIC50 in test [5] and in test [8] was 2.50 each time.

In the case of `Cn1nnnc1SCC(=O)N/N=C/c1ccc(F)cc1`, the MIC in test [1], in test [2], in [3], in test [4], in [6] and in [7] was above 8000 µg/mL throughout. The MIC in test [9] and in test [10] was above 8000 µg/mL each time. In addition, the values for the pIC50 in [5] and in test [8] were 2.50 and 2.00, respectively.

Regarding `Cn1nnnc1SCC(=O)N/N=C/c1ccc(Cl)cc1`, the MIC in test [1], in test [2], in test [3], in test [4], in [6] and in [7] was above 8000 µg/mL throughout. Also, the MIC in test [9] and in test [10] was above 8000 µg/mL in each case. In addition, the figures for the pIC50 in test [5] and in test [8] were 4.00 and 2.68, respectively.

For `Cn1nnnc1SCC(=O)N/N=C/c1ccc(Br)cc1`, the MIC in test [1], in test [2], in test [3], in test [4], in [6] and in test [7] was above 8000 µg/mL in each case. Moreover, the MIC in test [9] and in [10] was above 8000 µg/mL in each case. Further, the pIC50 in test [5] was below 2.00; in test [8], 2.00.

As for `CC(C)c1ccc(/C=N/NC(=O)CSc2nnnn2C)cc1`, the MIC in [1], in [2], in test [3], in test [4], in test [6] and in test [7] was above 8000 µg/mL each time. The MIC in [9] and in [10] was above 8000 µg/mL throughout. The pIC50 in [5] was 3.40; in test [8], 2.92.

For `Cn1nnnc1SCC(=O)N/N=C/c1ccc(C(F)(F)F)cc1`, the MIC in [1], in test [2], in test [3], in [4], in test [6] and in [7] was above 8000 µg/mL each time. For the same compound, the MIC in test [9] and in [10] was above 8000 µg/mL in each case. Besides, the pIC50 in [5] is 2.20; in test [8] it was below 2.00.

With `Cn1nnnc1SCC(=O)N/N=C/c1cccc([N+](=O)[O-])c1`, the MIC in test [1], in test [2], in [3], in test [4], in [6] and in [7] was above 8000 µg/mL throughout. The MIC in test [9] and in test [10] was above 8000 µg/mL each time. Besides, the pIC50 in test [5] was below 2.00; in test [8], 2.70.
